Measured values from different studies.
Target: Amine oxidase [flavin-containing] A (MAOA, Homo sapiens, UniProt P21397)
Observed: enzyme activity
Action: inhibitor
Sequence (P21397 1-527, as in one of the studies): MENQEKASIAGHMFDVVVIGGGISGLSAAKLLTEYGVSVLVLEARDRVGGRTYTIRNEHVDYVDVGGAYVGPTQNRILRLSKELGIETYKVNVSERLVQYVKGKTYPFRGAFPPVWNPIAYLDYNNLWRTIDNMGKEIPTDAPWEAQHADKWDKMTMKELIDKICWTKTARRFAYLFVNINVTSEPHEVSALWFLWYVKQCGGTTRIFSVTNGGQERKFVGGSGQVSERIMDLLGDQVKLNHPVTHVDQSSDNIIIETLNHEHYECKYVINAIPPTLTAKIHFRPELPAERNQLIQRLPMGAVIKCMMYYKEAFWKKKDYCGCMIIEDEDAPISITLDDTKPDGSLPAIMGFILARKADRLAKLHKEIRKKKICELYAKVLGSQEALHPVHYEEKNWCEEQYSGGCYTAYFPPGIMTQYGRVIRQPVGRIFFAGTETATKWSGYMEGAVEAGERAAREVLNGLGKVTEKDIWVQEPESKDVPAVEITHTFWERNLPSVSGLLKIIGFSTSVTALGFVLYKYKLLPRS

COC(=O)c1ccc(C(=O)OC)c(NC(=O)c2cc(Cl)ccc2O)c1
IC50: > 5 µM

C#CCOc1ccc(/C=C/C(=O)N2CCc3ccccc3C2)cc1OC
IC50 (fluorescence): 64 µM

CN1CCN(C(=O)CN[C@@H]2C[C@H]2c2ccc(OCc3ccccc3)cc2)CC1
IC50 (luciferase): 0.51 µM

O=C(O)c1cc(O)c2c(c1)C(=O)c1cc(O)cc(O)c1C2=O
IC50: 47.1 µM

COc1ccc(/C=C/C(=O)N2CCC(Cc3ccccc3)CC2)cc1OC
IC50 (fluorescence): 66.1 µM

O=C1c2c(O)cc(O)cc2O[C@H](c2ccc(O)cc2)[C@H]1O
IC50: 14.6 µM

O=C(Nc1ccc([N+](=O)[O-])cc1Cl)c1cc2ccccc2o1
IC50: 0.293 µM

O=C1C[C@@H](c2ccc(O)cc2)Oc2cc(O)cc(O)c21
IC50: 8.64 µM

COc1cc(/C=C/C(=O)N2CCc3ccccc3C2)ccc1OC1CCCCC1
IC50 (fluorescence): 65.3 µM

O=c1c(O)c(-c2ccc(O)c(O)c2)oc2cc(O)ccc12
IC50: 4.62 µM

c1cc2c(cc1C1CCCCC1)c1c3n2CCNC3CCC1 (centres unmarked)
Ki (pH 7.5): 5.3 µM
